Test results: ChEMBL document CHEMBL3124923, “Isolation, structure elucidation, and biological activity of altersolanol P using Staphylococcus aureus fitness test based genome-wide screening” (2014)
Converted amounts (≈) assume the structure as drawn. The source made the active and inactive calls. No cut-off for these calls is given here.

What was measured:
Assay type in all cases: functional
Pseudomonas aeruginosa = assay: Antimicrobial activity against Pseudomonas aeruginosa
Staphylococcus aureus [1] = assay: Antimicrobial activity against Staphylococcus aureus
Haemophilus influenzae = assay: Antimicrobial activity against Haemophilus influenzae MB 4572 after 20 hrs by 2-fold serial broth dilution method; details: MB 4572, 20 h
Method in brief: (§1)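 MIC for each strain determined following the NCCLS (now CLSI) method, using 2-fold serial dilution of the compound. For the S. aureus Smith strain, MIC was also run with 50% human serum in the medium.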

Enterococcus faecalis = assay: Antimicrobial activity against vancomycin-sensitive Enterococcus faecalis CL 8516 after 20 hrs by 2-fold serial broth dilution method; details: CL 8516, 20 h
Method in brief: (§2)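 MIC read following the NCCLS (now CLSI) method, using 2-fold serial dilutions of test compound against each strain.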

Staphylococcus aureus [2] = assay: Antimicrobial activity against Staphylococcus aureus Smith MB 2865 after 20 hrs by 2-fold serial broth dilution method; details: Smith MB 2865, 20 h; method in brief: as §1
Candida albicans = assay: Antimicrobial activity against Candida albicans MY 1055 after 20 hrs by 2-fold serial broth dilution method; details: MY 1055, 20 h; method in brief: as §1
Staphylococcus aureus [3] = assay: Antimicrobial activity against Staphylococcus aureus Smith MB 2865 after 20 hrs by 2-fold serial broth dilution method in presence of 50 % human serum; details: for MIC: Smith MB 2865, 20 h; method in brief: as §1
Streptococcus pneumoniae [4] = assay: Antimicrobial activity against Streptococcus pneumoniae CL 2883 grown in iso sensitet medium after 20 hrs by 2-fold serial broth dilution method; details: CL 2883, 20 h; method in brief: as §1
Escherichia coli [5] = assay: Antimicrobial activity against Escherichia coli MB 5746 harboring envA/tolC gene after 20 hrs by 2-fold serial broth dilution method; details: MB 5746, 20 h; method in brief: as §2
Streptococcus pneumoniae [6] = assay: Antimicrobial activity against Streptococcus pneumoniae CL 2883 grown in 2.5 % lysed horse blood medium after 20 hrs by 2-fold serial broth dilution method; details: CL 2883, 20 h; method in brief: as §1
Bacillus subtilis = assay: Antimicrobial activity against Bacillus subtilis MB 964 after 20 hrs by 2-fold serial broth dilution method; details: MB 964, 20 h; method in brief: as §1
Escherichia coli [7] = assay: Antimicrobial activity against wild-type Escherichia coli MB 2884 after 20 hrs by 2-fold serial broth dilution method; details: MB 2884, 20 h; method in brief: as §1

| Structure (SMILES) | MIC (Pseudomonas aeruginosa) [µg/mL] | MIC (Staphylococcus aureus [1]) [µg/mL] | further results |
| --- | --- | --- | --- |
| COc1cc(O)c2c(c1)C(=O)C1=C(C2=O)[C@H](C)[C@@H](O)[C@@](C)(O)[C@@H]1O | 12.5 (≈ 37.4 µM) | 12.5 (≈ 37.4 µM) | – |
| COc1cc(O)c2c(c1)C(=O)C1=C(C[C@H](O)[C@@](C)(O)[C@@H]1O)C2=O | 12.5 (≈ 39 µM) | 12.5 (≈ 39 µM) | – |
| COc1cc(O)c2c(c1)C(=O)C1=C(C2=O)[C@H](O)[C@H](O)[C@@](C)(O)[C@@H]1O | 12.5 (≈ 37.2 µM) | 12.5 (≈ 37.2 µM) | – |
| COc1cc(O)cc2c1C(=O)C1=C(C2=O)[C@H](O)[C@](C)(O)[C@H](O)[C@H]1O | 12.5 (≈ 37.2 µM) | 12.5 (≈ 37.2 µM) | – |
| COc1cc(O)cc2c1C(=O)C1=C(C2=O)[C@@H](O)[C@](C)(O)[C@H](O)[C@H]1O | 12.5 (≈ 37.2 µM) | 12.5 (≈ 37.2 µM) | – |
| C[C@@]1(O)CCC2=C(C(=O)c3cccc(O)c3C2=O)[C@@H]1O | – | 2 (≈ 7.29 µM) | MIC (Haemophilus influenzae): 2 µg/mL (≈ 7.29 µM); MIC (Enterococcus faecalis): 1 µg/mL (≈ 3.65 µM); MIC (Staphylococcus aureus [2]): 4 µg/mL (≈ 14.6 µM); MIC (Candida albicans): 8 µg/mL (≈ 29.2 µM); MIC (Staphylococcus aureus [3]): > 64 µg/mL; MIC (Streptococcus pneumoniae [4]): 4 µg/mL (≈ 14.6 µM); MIC (Escherichia coli [5]): 32 µg/mL (≈ 117 µM); MIC (Streptococcus pneumoniae [6]): 8 µg/mL (≈ 29.2 µM); MIC (Bacillus subtilis): 2 µg/mL (≈ 7.29 µM); MIC (Escherichia coli [7]): > 64 µg/mL |
| COc1cc(O)c2c(c1)C(=O)C1=C(C2=O)[C@H](O)[C@@H](O)[C@@](C)(O)[C@@H]1O [ALTERSOLANOL A] | 12.5 (≈ 37.2 µM) | 12.5 (≈ 37.2 µM) | – |
| COc1cc(O)c2c(c1)C(=O)C1=C(C[C@@H](O)[C@@](C)(O)C1)C2=O [ALTERSOLANOL B] | 12.5 (≈ 41.1 µM) | 12.5 (≈ 41.1 µM) | – |
| COc1cc(O)c2c(c1)C(=O)C1=C(C[C@@H](O)[C@@](C)(O)[C@@H]1O)C2=O [ALTERSOLANOL C] | 12.5 (≈ 39 µM) | 12.5 (≈ 39 µM) | – |
| COc1cc(O)c2c(c1)C(=O)[C@H]1C[C@](C)(O)[C@H](O)C[C@@H]1[C@H]2O [ALTERSOLANOL J] | 12.5 (≈ 40.5 µM) | 12.5 (≈ 40.5 µM) | – |
| COc1cc(O)c2c(c1)C(=O)[C@@H]1[C@H](C[C@@H](O)[C@@](C)(O)[C@@H]1O)[C@H]2O [ALTERSOLANOL K] | 12.5 (≈ 38.5 µM) | 12.5 (≈ 38.5 µM) | MIC (Candida albicans): 8 µg/mL (≈ 24.7 µM); Activity (Staphylococcus aureus [3]): Active |
| CC1(C)S[C@@H]2[C@H](NC(=O)Cc3ccccc3)C(=O)N2[C@H]1C(=O)O [PENICILLIN G] | – | – | MIC (Haemophilus influenzae): 0.06 µg/mL (≈ 0.179 µM); MIC (Enterococcus faecalis): 4 µg/mL (≈ 12 µM); MIC (Staphylococcus aureus [2]): < 0.06 µg/mL; MIC (Candida albicans): > 64 µg/mL; MIC (Staphylococcus aureus [3]): 0.12 µg/mL; MIC (Streptococcus pneumoniae [4]): < 0.015 µg/mL; MIC (Escherichia coli [5]): 8 µg/mL (≈ 23.9 µM); MIC (Streptococcus pneumoniae [6]): < 0.015 µg/mL; MIC (Bacillus subtilis): < 0.06 µg/mL |
